Source: ChEMBL document CHEMBL4477181, “Bioactive Octahydroxylated C21 Steroids from the Root Bark of Lycium chinense” (2016)
Active and inactive are the calls of the source. No cut-off for these calls is given here.

Legend:
CHO [1] = test: Induction of autophagy in CHO cells expressing GFP-LC3 assessed as GFP-LC3-2 accumulation at 25 uM measured after 8 hrs in presence of bafilomycin A1 by flow cytometry; assay type: functional, cell-based; conditions: Cricetulus griseus
Summary of the method: (§1)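 CHO cells stably expressing GFP-LC3 (selected in 1 mg/mL G418, maintained in DMEM/10% FBS with 800 μg/mL G418) were grown overnight. They were then treated in triplicate at 10, 25 or 50 μM for 8 h, with 20 μM curcumin as the positive control, alone or with 0.1 μM bafilomycin A1. Cells were trypsinised, washed, saponin-permeabilised, and fluorescence at 488 nm read by flow cytometry (>15,000 events).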

CHO [2] = test: Induction of autophagy in CHO cells expressing GFP-LC3 assessed as GFP-LC3-2 accumulation at 25 uM measured after 8 hrs by flow cytometry; assay type: functional, Cricetulus griseus; summary of the method: as §1
CHO [3] = test: Induction of autophagy in CHO cells expressing GFP-LC3 assessed as GFP-LC3-2 accumulation at 20 uM measured after 8 hrs by flow cytometry relative to control; assay type: functional, Cricetulus griseus
Summary of the method: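 CHO cells stably expressing GFP-LC3 (clones selected in 1 mg/mL G418) were kept in DMEM with 10% FBS and 800 μg/mL G418, seeded in 24-well plates and grown overnight. They were treated in triplicate for 8 h, with untreated cells as blank and 20 μM curcumin as positive control. Cells were trypsinized, washed with PBS then 0.1% saponin/PBS, and fluorescence at 488 nm was read by flow cytometry (>15,000 events).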

MIN6 [4] = test: Protective activity against palmitic acid-induced injury in mouse MIN6 cells assessed as increase in cell proliferation at 10 uM measured after 24 hrs by CCK8 assay; assay type: functional
Summary of the method: (§2)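 Mouse MIN6 β-cells were kept in DMEM (25 mM glucose, 50 μM β-mercaptoethanol, 10% FBS) and grown 24 h on poly-L-lysine to 80–90% confluency. They were then exposed 24 h in serum-free DMEM to 0.4 mM palmitic acid (final) plus compound in 0.1% DMSO (final); liraglutide was the reference. Read-out was CCK-8 absorbance at 450 nm, blank-corrected. Proliferation (%) = (OD sample − OD model)/OD model × 100.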

MIN6 [5] = test: Protective activity against palmitic acid-induced injury in mouse MIN6 cells assessed as increase in cell proliferation at 1 uM measured after 24 hrs by CCK8 assay; assay type: functional; summary of the method: as §2
MIN6 [6] = test: Protective activity against palmitic acid-induced injury in mouse MIN6 cells assessed as increase in cell proliferation measured after 24 hrs by CCK8 assay; assay type: functional, cell-based; summary of the method: as §2
MIN6 [7] = test: Protective activity against palmitic acid-induced injury in mouse MIN6 cells assessed as increase in cell proliferation at 5 and 10 uM measured after 24 hrs by CCK8 assay relative to DMSO control; assay type: functional
Summary of the method: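 MIN6 mouse β cells grown in DMEM (25 mM glucose, 10% FBS, β-mercaptoethanol) on poly-L-lysine plates to 80−90% confluency, then exposed 24 h in serum-free DMEM to 0.4 mM palmitic acid (final) plus compound in 0.1% DMSO (final). CCK-8 absorbance read at 450 nm, with compound-only blanks. Proliferation change = (OD sample − OD model)/OD model × 100.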

MIN6 [8] = test: Protective activity against palmitic acid-induced injury in mouse MIN6 cells assessed as increase in cell proliferation at 5 uM measured after 24 hrs by CCK8 assay; assay type: functional; summary of the method: as §2

SMILES | Activity (CHO [1]) | fold change (FC) (CHO [2]) | fold change (FC) (CHO [3]) | Activity (MIN6 [4]) | Activity (MIN6 [5]) | Activity (MIN6 [6]) | fold change (FC) (MIN6 [7]) | Activity (MIN6 [8])
CO[C@H]1C[C@H](O[C@H]2[C@@H](O)C[C@H](O[C@H]3CC[C@]4(C)[C@H]5C[C@@H](OC(=O)/C=C/C=C/c6ccccc6)[C@@]6(C)[C@](O)(CC[C@@]6(O)[C@H](C)O)[C@]5(O)C[C@H](O)[C@@]4(O)C3)O[C@@H]2C)O[C@H](C)[C@H]1O[C@H]1C[C@@H](OC)[C@H](O)[C@@H](C)O1 | Active | 3.1 |  |  |  |  |  | 
COc1cc(/C=C/C(=O)CC(=O)/C=C/c2ccc(O)c(OC)c2)ccc1O [CURCUMIN] |  |  | 1.7 |  |  |  |  | 
CO[C@H]1C[C@H](O[C@H]2[C@@H](O)C[C@H](O[C@H]3CC[C@]4(C)[C@H]5C[C@@H](OC(=O)/C=C/C=C/c6ccccc6)[C@@]6(C)[C@](O)(CC[C@@]6(O)[C@H](C)O)[C@]5(O)C[C@@H](O)[C@@]4(O)C3)O[C@@H]2C)O[C@H](C)[C@H]1O[C@H]1C[C@@H](OC)[C@H](O)[C@@H](C)O1 | Active | 2.5 |  |  |  |  |  | 
CO[C@H]1C[C@H](O[C@H]2[C@@H](O)C[C@H](O[C@H]3CC[C@]4(C)[C@H]5C[C@@H](OC(=O)/C=C/C=C/c6ccccc6)[C@@]6(C)[C@](O)(CC[C@@]6(O)[C@H](C)O)[C@]5(O)C[C@@H](O)[C@@]4(O)C3)O[C@@H]2C)O[C@H](C)[C@H]1O | Active | 2.1 |  | 87.7% | 0.2% | Dose-dependent effect | 2 | 81.7%
CCCCCCCCCCCCCCCC(=O)N[C@@H](CCC(=O)NCCCC[C@H](NC(=O)[C@H](C)NC(=O)[C@H](C)NC(=O)[C@H](CCC(N)=O)NC(=O)CNC(=O)[C@H](CCC(=O)O)NC(=O)[C@H](CC(C)C)NC(=O)[C@H](Cc1ccc(O)cc1)NC(=O)[C@H](CO)NC(=O)[C@H](CO)NC(=O)[C@@H](NC(=O)[C@H](CC(=O)O)NC(=O)[C@H](CO)NC(=O)[C@@H](NC(=O)[C@H](Cc1ccccc1)NC(=O)[C@@H](NC(=O)CNC(=O)[C@H](CCC(=O)O)NC(=O)[C@H](C)NC(=O)[C@@H](N)Cc1cnc[nH]1)[C@@H](C)O)[C@@H](C)O)C(C)C)C(=O)N[C@@H](CCC(=O)O)C(=O)N[C@@H](Cc1ccccc1)C(=O)N[C@H](C(=O)N[C@@H](C)C(=O)N[C@@H](Cc1c[nH]c2ccccc12)C(=O)N[C@@H](CC(C)C)C(=O)N[C@H](C(=O)N[C@@H](CCCNC(=N)N)C(=O)NCC(=O)N[C@@H](CCCNC(=N)N)C(=O)NCC(=O)O)C(C)C)[C@@H](C)CC)C(=O)O [LIRAGLUTIDE] |  |  |  |  | 19.1% |  |  | 
C[C@H](O)[C@]1(O)CC[C@@]2(O)[C@]1(C)[C@H](OC(=O)/C=C/C=C/c1ccccc1)C[C@@H]1[C@@]3(C)CC[C@H](O)C[C@]3(O)[C@H](O)C[C@]12O |  |  |  | 8.8% | -3.1% | Dose-dependent effect |  | 4.2%
C[C@H](O)[C@]1(O)CC[C@@]2(O)[C@]1(C)[C@H](OC(=O)/C=C/C=C/c1ccccc1)C[C@@H]1[C@@]3(C)CC[C@H](O[C@H]4C[C@H](O)[C@H](O)[C@@H](C)O4)C[C@]3(O)[C@H](O)C[C@]12O |  |  |  | 11.2% | 1.5% | Dose-dependent effect |  | 4%
CO[C@H]1C[C@H](O[C@@H]2[C@@H](C)O[C@@H](O[C@H]3[C@@H](O)C[C@H](O[C@H]4CC[C@]5(C)[C@H]6C[C@@H](OC(=O)/C=C/C=C/c7ccccc7)[C@@]7(C)[C@](O)(CC[C@@]7(O)[C@H](C)O)[C@]6(O)C[C@@H](O)[C@@]5(O)C4)O[C@@H]3C)C[C@H]2OC)O[C@H](C)[C@H]1O[C@H]1C[C@@H](OC)[C@H](O)[C@@H](C)O1 | Active | 1.3 |  |  |  |  |  | 
